Fewer inactive variants are shown than the library holds.
B1: tRNA (parent)
chain: GUUCCGUUGGCGUAAUGGUAACGCGUCUCCCUCCUAAGGAGAAGACUGCGGGUUCGAGUCCCGUACGGAACG

Variants of: B1
Test: yeast fitness relative to wild type (ratio to wild type); higher = fitter; tRNA-Arg(CCU), competitive growth, 37 C, YPD
Outline: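 The tRNA-Arg(CCU) gene variants were made by chemical synthesis with a 3% per-site mutation rate at 69 sites and inserted at the native genomic locus of Saccharomyces cerevisiae. After pooling, the strains were competed in YPD at 37°C for 24 hours in six parallel replicates. Gene amplicons from the start population and each end population were read by 100-nucleotide paired-end sequencing, and Darwinian fitness relative to wild type was taken from genotype frequency changes. Genotypes needed ≥ 100 starting reads, and estimates < 0.5 were set to 0.5.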
In the case of C4G U26C A40U C49U, the yeast fitness is reported as at most 0.5.
For C4G G6C G25A C29A C31A C33G, the yeast fitness was 0.59.
C4U A15G gave a yeast fitness of 0.997.
C4U A15U showed a yeast fitness of 0.89.
In the case of C4U A14G A45C, the yeast fitness is reported as 0.542.
With C4U A14U A21C A45C A69U the yeast fitness was at most 0.5.
C4G U8A G12A C34A G50C showed a yeast fitness of at most 0.5.
C4U A36C G63A showed a yeast fitness of 0.536.
Variant C4G U19A C27A has a yeast fitness of 0.741.
For C4G U8A G12A G48A A69C, the yeast fitness was 0.573.
With C4G G6A G23A A43G G48C the yeast fitness was at most 0.5.
For C4U C5G C29U U32A C33U G67U A70G, the yeast fitness was 0.54.
In the case of C4U A37G G41C C55G, the yeast fitness is reported as 0.537.
Work on C4G G17C C33A G56C A70C yielded a yeast fitness of 0.542.
Variant C4G G6C G39C has a yeast fitness of 0.578.
C4U A57G G58C gave a yeast fitness of 0.736.
Variant C4G G48U C66U has a yeast fitness of at most 0.5.
Variant C4G U8C G25A A42U has a yeast fitness of at most 0.5.
Variant C4G G67A has a yeast fitness of 0.913.
With C4G G67C the yeast fitness was 0.883.
For C4G C34G G67A, the yeast fitness was at most 0.5.
Variant C4G C62A G67C has a yeast fitness of at most 0.5.
C4G G9A G12C C29A G50C showed a yeast fitness of at most 0.5.
C4G U32A C34G G41C G68A gave a yeast fitness of at most 0.5.
C4U A42U G67C gave a yeast fitness of 0.676.
Work on C4G U8G G9A C11U yielded a yeast fitness of 0.562.
For C4U A43U, the yeast fitness was 0.963.
C4U A43C gave a yeast fitness of 1.01.
Variant C4G G17A A36U has a yeast fitness of 0.691.
C4G U7A C11A A21C C29U C49U showed a yeast fitness of at most 0.5.
In the case of C4G U8A G12A G48A C62U, the yeast fitness is reported as at most 0.5.
In the case of C4U A14C C55U G58C, the yeast fitness is reported as 0.595.
For C4U A40U A42U C46U, the yeast fitness was at most 0.5.
Work on C4G G12U A14C C49U A65G yielded a yeast fitness of 0.513.
Variant C4G G17A C34A A43G G68A has a yeast fitness of at most 0.5.
In the case of C4U A14G C46G, the yeast fitness is reported as 0.659.
In the case of C4G U13A A21C A43U A45G, the yeast fitness is reported as 0.559.
For C4G U8C C24G C30G A43C, the yeast fitness was at most 0.5.
Work on C4G U8C C60U G63C G68A yielded a yeast fitness of at most 0.5.
Variant C4G G9C G41A U53C C55U U59A A70U has a yeast fitness of at most 0.5.
C4G C55U C61A showed a yeast fitness of at most 0.5.
C4U A15G G23C A37U C61A gave a yeast fitness of at most 0.5.
C4U A42G C66A showed a yeast fitness of at most 0.5.
C4G U19A A21G G52C C55G gave a yeast fitness of at most 0.5.
C4G U13A U53A A65G gave a yeast fitness of at most 0.5.
In the case of C4U A14G A15G C22U C46U A70U, the yeast fitness is reported as at most 0.5.
In the case of C4G C61G A65C, the yeast fitness is reported as at most 0.5.
C4U A21G C46A G68C gave a yeast fitness of 0.544.
With C4G G12U A14C A57G the yeast fitness was at most 0.5.
Variant C4U C5A A15U C34U U54C C62U has a yeast fitness of at most 0.5.
C4G C34G A40G G68A gave a yeast fitness of at most 0.5.
Variant C4G G17A A69C has a yeast fitness of 0.525.
In the case of C4G G23A C55A C61A, the yeast fitness is reported as 0.667.
Work on C4G U28C C66U yielded a yeast fitness of 0.524.
In the case of C4G G58C C62U, the yeast fitness is reported as 0.651.
With C4G G6A C30A C34U C46U the yeast fitness was at most 0.5.
In the case of C4G U7G A69U, the yeast fitness is reported as at most 0.5.
Variant C4U A14G A40U has a yeast fitness of 0.593.
With C4U A15U U16A G23C G25A A57U A69U the yeast fitness was at most 0.5.
Work on C4G U8C C34G U47A C49A A65G yielded a yeast fitness of at most 0.5.
Work on C4U A45C C61U yielded a yeast fitness of 0.738.
Variant C4U A42C G58A has a yeast fitness of 0.567.
C4G G23C C66A showed a yeast fitness of at most 0.5.
C4U A15C A43G G44A U47A C49G showed a yeast fitness of at most 0.5.
With C4G G17A G25C C66U the yeast fitness was at most 0.5.
With C4G G9A A45C A57C G58C the yeast fitness was at most 0.5.
For C4G C62U, the yeast fitness was 0.869.
Variant C4U A69G has a yeast fitness of 0.901.
C4U A14C G44A U54A A70U gave a yeast fitness of at most 0.5.
Variant C4G U8G G9A C11U C49A has a yeast fitness of at most 0.5.
Variant C4U A21G C29G C31U G41A G50C A70C has a yeast fitness of 0.599.
Work on C4G G6A C22G C62U A70C yielded a yeast fitness of at most 0.5.
In the case of C4U A14U C22U A40U G44C A57C, the yeast fitness is reported as at most 0.5.
C4G G9A A70C showed a yeast fitness of 1.09.
With C4G G18C A45G C62A A69C the yeast fitness was at most 0.5.
Variant C4U A37G G39C A65G has a yeast fitness of at most 0.5.
Work on C4U A21C G25A C30A C31G U32C G41C yielded a yeast fitness of at most 0.5.
In the case of C4U A20G A69C, the yeast fitness is reported as 0.817.
Work on C4U A45C C60G yielded a yeast fitness of 0.671.
With C4G G10C G12A A36C U54G C60U A70G the yeast fitness was 0.615.
C4G U7A A42C G48C showed a yeast fitness of at most 0.5.
C4U A45C A69U showed a yeast fitness of 0.822.
C4U A20U U28C C61G showed a yeast fitness of at most 0.5.
For C4G U19C C62U G63A, the yeast fitness was 0.545.
In the case of C4U A15C G51C A57G, the yeast fitness is reported as at most 0.5.
C4G U8C C24G U32G showed a yeast fitness of at most 0.5.
Variant C4U A14G G48C has a yeast fitness of 0.659.
In the case of C4U A20C C34G A36G A65U, the yeast fitness is reported as at most 0.5.
With C4U A42U C61G the yeast fitness was 0.593.
In the case of C4G C33G A65U, the yeast fitness is reported as 0.605.
Work on C4G G12A C27A C31A G52A G58C A70G yielded a yeast fitness of at most 0.5.
C4G G68A showed a yeast fitness of 0.904.
In the case of C4U C5A A40C G68C, the yeast fitness is reported as at most 0.5.
Variant C4G G18C G58C C61U G68A has a yeast fitness of 0.615.
Variant C4G U16G C30U C34A U53G A70C has a yeast fitness of at most 0.5.
Work on C4G U16A U35A C61G yielded a yeast fitness of 0.882.
C4G U8C C24G U47C gave a yeast fitness of at most 0.5.
C4U A42G C49U showed a yeast fitness of 0.704.
C4G G17A U28A C55U gave a yeast fitness of at most 0.5.
Work on C4G G44C C49G G56A C61G A65U A69G yielded a yeast fitness of 0.641.
With C4G G18C A42U C46G the yeast fitness was at most 0.5.
C4U A21C C27G A43C G48A C66A showed a yeast fitness of at most 0.5.
In the case of C4G C55U C66G, the yeast fitness is reported as at most 0.5.
With C4U A20U A40U G67C the yeast fitness was at most 0.5.
C4G C34G G56A U59A gave a yeast fitness of at most 0.5.
Work on C4G U8A A14C G48A G63C yielded a yeast fitness of at most 0.5.
In the case of C4G U28A C31G A57G C62U, the yeast fitness is reported as 0.532.
C4U A57U A70U gave a yeast fitness of 0.578.
C4U A20U gave a yeast fitness of 0.988.
C4U A20G showed a yeast fitness of 0.979.
Work on C4G G6C C34G A42G G63C yielded a yeast fitness of at most 0.5.
With C4U A45G U53G the yeast fitness was at most 0.5.
For C4G U13A C29U A40C, the yeast fitness was at most 0.5.
Work on C4G U64C G68C yielded a yeast fitness of 0.632.
C4G U7G A36C A37C A57C C66U showed a yeast fitness of at most 0.5.
Variant C4G U8A G12A G48A has a yeast fitness of 0.511.
For C4G C66A, the yeast fitness was 0.61.
In the case of C4G G6A U13G A14G A69U, the yeast fitness is reported as at most 0.5.
Variant C4G U7G G12C A20U G63A C66A has a yeast fitness of at most 0.5.
C4G U26A C30U G48A U54A C55G A65U showed a yeast fitness of at most 0.5.
Variant C4G G12U A14C U16C C49U A65G has a yeast fitness of at most 0.5.
Work on C4U A15U A45G C62G yielded a yeast fitness of at most 0.5.
For C4U A40U G68C, the yeast fitness was 0.68.
C4G U16A A36C U54G C60U A70G gave a yeast fitness of at most 0.5.
C4G U13A G68C gave a yeast fitness of 0.541.
Variant C4U A15G G23C A37U C49U A65U has a yeast fitness of 0.525.
Work on C4G G63A yielded a yeast fitness of 0.813.
C4G U7C A45U G48C gave a yeast fitness of at most 0.5.
For C4G U8C C22G A42C C49U A57C, the yeast fitness was 0.676.
C4U A15U U28C A57G gave a yeast fitness of at most 0.5.
In the case of C4U A42C C55U, the yeast fitness is reported as at most 0.5.
Variant C4G U53A A65C has a yeast fitness of at most 0.5.
For C4G U59G, the yeast fitness was 0.653.
With C4U A15U A42C A57U the yeast fitness was at most 0.5.
For C4U C5G C29U U32A C33U, the yeast fitness was at most 0.5.
With C4G G38A C55U C60G the yeast fitness was at most 0.5.
In the case of C4U A15G G23A C34G, the yeast fitness is reported as at most 0.5.
With C4U A15C G41A G63C the yeast fitness was at most 0.5.
Variant C4G U7C C27A has a yeast fitness of at most 0.5.
With C4U C5A C61U the yeast fitness was 0.719.
With C4G G6A C11U G23A A43G the yeast fitness was at most 0.5.
C4U A15C C29G C30G A43C gave a yeast fitness of at most 0.5.
Work on C4G U7A G9A C11U C30G yielded a yeast fitness of 0.545.
In the case of C4U C5A U59C C60G, the yeast fitness is reported as at most 0.5.
C4U A37C G38A gave a yeast fitness of 0.613.
C4G G9C G52A G63C gave a yeast fitness of at most 0.5.
For C4G C62U A69U, the yeast fitness was 0.672.
Work on C4U A21C G67U yielded a yeast fitness of at most 0.5.
In the case of C4U A21G U28G C60A, the yeast fitness is reported as at most 0.5.
C4G U8G C24A C31G G50A A69U showed a yeast fitness of at most 0.5.
C4G G18A A45C showed a yeast fitness of at most 0.5.
In the case of C4U A20U C27G C30G U32C A43G A65C G68C, the yeast fitness is reported as at most 0.5.
For C4U A40G U64C, the yeast fitness was 0.952.
Variant C4U A57G has a yeast fitness of 0.872.
For C4U A57C, the yeast fitness was 0.709.
For C4G U8C C24U A43G, the yeast fitness was 0.527.
For C4G G17C C33G U59C, the yeast fitness was at most 0.5.
C4U A21U A42G G50C C66U A70U gave a yeast fitness of at most 0.5.
Variant C4G G17A U26C U28C A40G A70C has a yeast fitness of at most 0.5.
For C4G G10U A14U C24U C33U G52A, the yeast fitness was 0.544.
C4G G17A A57U U59C gave a yeast fitness of at most 0.5.
Variant C4U A40U U47C has a yeast fitness of 0.643.
For C4U A14G A70U, the yeast fitness was 0.787.
Work on C4U A37C yielded a yeast fitness of 0.884.
Work on C4G C31U C55A yielded a yeast fitness of at most 0.5.
In the case of C4G G6A, the yeast fitness is reported as 0.977.
With C4G G25A C49U G50U G63C the yeast fitness was at most 0.5.
